Experimental data as given in ChEMBL document CHEMBL1687913, “Structure-activity relationship, conformational and biological studies of temporin L analogues” (J Med Chem, 2011).
≈ marks a conversion by molar mass, not a printed value. Where a SMILES comes first, the peptide text is derived from it. [ ]: non-standard residue; d: D form. Orn = NCCC[C@H](N)C(=O)O

Key:
[1] = system: Staphylococcus capitis; experiment: Antibacterial activity against Staphylococcus capitis after 18 to 20 hrs by microbroth dilution method; type: functional
Procedure, shortened: (§1)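 CLSI microbroth dilution, adapted. Mid-log bacteria, 2 × 10^6 CFU/mL in Mueller-Hinton broth, mixed 1:1 with MH broth holding peptide in serial 2-fold dilutions in 20% ethanol (0.75-48 μM). Incubated 18-20 h at 37 °C; growth read as A600. MIC is the lowest concentration giving 100% growth inhibition.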

[2] = system: Pseudomonas aeruginosa; experiment: Antibacterial activity against Pseudomonas aeruginosa ATCC 27853 after 18 to 20 hrs by microbroth dilution method; type: functional; procedure, shortened: as §1
[3] = system: Staphylococcus epidermidis; experiment: Antibacterial activity against Staphylococcus epidermidis ATCC 12228 after 18 to 20 hrs by microbroth dilution method; type: functional; procedure, shortened: as §1
[4] = system: Schizosaccharomyces pombe; experiment: Antifungal activity against Schizosaccharomyces pombe after 18 to 20 hrs by microbroth dilution method; type: functional
Procedure, shortened: (§2)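 Yeasts tested by adapted CLSI microbroth dilution in Winge medium. Peptide given in serial 2-fold dilutions (0.75-48 μM, made in 20% ethanol). Incubation 18-20 h at 30 °C, read at A600. MIC taken as the concentration giving complete (100%) growth inhibition.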

[5] = system: Candida albicans; experiment: Antifungal activity against Candida albicans ATCC 10231 after 18 to 20 hrs by microbroth dilution method; type: functional; procedure, shortened: as §2
[6] = system: Pseudomonas syringae; experiment: Antibacterial activity against Pseudomonas syringae pv tobaci after 18 to 20 hrs by microbroth dilution method; type: functional; procedure, shortened: as §1
[7] = system: Escherichia coli; experiment: Antibacterial activity against Escherichia coli D21 after 18 to 20 hrs by microbroth dilution method; type: functional; procedure, shortened: as §1
[8] = system: Enterococcus faecalis; experiment: Antibacterial activity against Enterococcus faecalis ATCC 29212 after 18 to 20 hrs by microbroth dilution method; type: functional; procedure, shortened: as §1
[9] = system: Staphylococcus aureus; experiment: Antibacterial activity against Staphylococcus aureus ATCC 25923 after 18 to 20 hrs by microbroth dilution method; type: functional; procedure, shortened: as §1
[10] = Toxicity in human erythrocytes assessed as hemolysis at 3 uM after 40 mins; type: cell-based, Erythrocyte; settings: read-out: Activity
Procedure, shortened: (§3)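 Human red blood cells suspended in 0.9% (w/v) NaCl and incubated 40 min at 37 °C with gentle mixing with serial 2-fold peptide dilutions (peptide predissolved in 20% ethanol). Spun 5 min at 900g; supernatant read at 415 nm. Cells lysed in distilled water set the 100% lysis reference.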

[11] = system: Priestia megaterium; experiment: Antibacterial activity against Bacillus megaterium Bm11 after 18 to 20 hrs by microbroth dilution method; type: functional; procedure, shortened: as §1
[12] = system: Acinetobacter junii; experiment: Antibacterial activity against […] Acinetobacter junii RT-4 after 18 to 20 hrs by microbroth dilution method; type: functional; procedure, shortened: as §1
[13] = Toxicity in human erythrocytes assessed as hemolysis at 24 uM after 40 mins; type: cell-based, Erythrocyte; settings: read-out: Activity; procedure, shortened: as §3
[14] = system: Streptococcus pyogenes; experiment: Antibacterial activity against Streptococcus pyogenes ATCC 21547 after 18 to 20 hrs by microbroth dilution method; type: functional; procedure, shortened: as §1
[15] = system: Acinetobacter baumannii; experiment: Antibacterial activity against Acinetobacter baumannii ATCC 19606 after 18 to 20 hrs by microbroth dilution method; type: functional; procedure, shortened: as §1
[16] = Toxicity in human erythrocytes assessed as hemolysis at 1.5 uM after 40 mins; type: cell-based, Erythrocyte; settings: read-out: Activity; procedure, shortened: as §3
[17] = system: Staphylococcus aureus; experiment: Antibacterial activity against Staphylococcus aureus Cowan I after 18 to 20 hrs by microbroth dilution method; type: functional; procedure, shortened: as §1
[18] = system: Pseudomonas aeruginosa; experiment: Antibacterial activity against Pseudomonas aeruginosa ATCC 15692 after 18 to 20 hrs by microbroth dilution method; type: functional; procedure, shortened: as §1
[19] = Toxicity in human erythrocytes assessed as hemolysis at 6 uM after 40 mins; type: cell-based, Erythrocyte; settings: read-out: Activity; procedure, shortened: as §3
[20] = system: Escherichia coli; experiment: Antibacterial activity against Escherichia coli ATCC 25922 after 18 to 20 hrs by microbroth dilution method; type: functional; procedure, shortened: as §1
[21] = system: Saccharomyces cerevisiae; experiment: Antifungal activity against Saccharomyces cerevisiae after 18 to 20 hrs by microbroth dilution method; type: functional; procedure, shortened: as §2
[22] = system: Yersinia pseudotuberculosis; experiment: Antibacterial activity against Yersinia pseudotuberculosis YPIII after 18 to 20 hrs by microbroth dilution method; type: functional
Procedure, shortened: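 Broth microdilution adapted from CLSI. Mid-log bacteria at 2 × 10^6 CFU/mL in Mueller-Hinton broth were mixed 1:1 with MH broth containing peptide in serial 2-fold dilutions (peptide in 20% ethanol), 0.75-48 μM. Plates were incubated 18-20 h at 37 °C and growth was read as A600. MIC is the concentration giving 100% growth inhibition.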

[23] = Toxicity in human erythrocytes assessed as hemolysis at 12 uM after 40 mins; type: cell-based, Erythrocyte; settings: read-out: Activity; procedure, shortened: as §3

| Compound | MIC [1] [µM] | MIC [2] [µM] | MIC [3] [µM] | MIC [4] [µM] | MIC [5] [µM] | MIC [6] [µM] | MIC [7] [µM] | MIC [8] [µM] | MIC [9] [µM] | hemolysis at 40 min, 3 µM [10] [%] | MIC [11] [µM] | MIC [12] [µM] | hemolysis at 40 min, 24 µM [13] [%] | MIC [14] [µM] | MIC [15] [µM] | hemolysis at 40 min, 1.5 µM [16] [%] | MIC [17] [µM] | MIC [18] [µM] | hemolysis at 40 min, 6 µM [19] [%] | MIC [20] [µM] | other results |
| --- | --- | --- | --- | --- | --- | --- | --- | --- | --- | --- | --- | --- | --- | --- | --- | --- | --- | --- | --- | --- | --- |
| CC[C@H](C)[C@H](NC(=O)[C@H](CCCN)NC(=O)CNC(=O)[C@H](CC(C)C)NC(=O)[C@H](Cc1ccccc1)NC(=O)[C@H](CCCCN)NC(=O)[C@H](CO)NC(=O)[C@H](Cc1ccccc1)NC(=O)[C@H](Cc1c[nH]c2ccccc12)NC(=O)[C@@H]1CCCN1C(=O)[C@@H](NC(=O)[C@@H](N)Cc1ccccc1)C(C)C)C(=O)N[C@@H](CC(C)C)C(N)=O (H-FVPWFSKFLG[Orn]IL-NH2) | 6 (≈ 9.4 µg/mL) | 48 (≈ 75.2 µg/mL) | 6 (≈ 9.4 µg/mL) | 12 (≈ 18.8 µg/mL) | 6 (≈ 9.4 µg/mL) | 12 (≈ 18.8 µg/mL) | 24 (≈ 37.6 µg/mL) | 12 (≈ 18.8 µg/mL) | 12 (≈ 18.8 µg/mL) | 1 | 6 (≈ 9.4 µg/mL) | 6 (≈ 9.4 µg/mL) | 72 | 6 (≈ 9.4 µg/mL) | 12 (≈ 18.8 µg/mL) | 0.7 | 3 (≈ 4.7 µg/mL) | 48 (≈ 75.2 µg/mL) | 2 | 12 (≈ 18.8 µg/mL) | MIC [21]: 6 µM (≈ 9.4 µg/mL); MIC [22]: 6 µM (≈ 9.4 µg/mL); hemolysis at 40 min, 12 µM [23]: 12% |
| CC[C@H](C)[C@H](NC(=O)[C@H](CCCNC(=N)N)NC(=O)CNC(=O)[C@H](CC(C)C)NC(=O)[C@H](Cc1ccccc1)NC(=O)[C@H](CCCCN)NC(=O)[C@H](CO)NC(=O)[C@H](Cc1ccccc1)NC(=O)[C@H](Cc1c[nH]c2ccccc12)NC(=O)[C@@H]1CCCN1C(=O)[C@@H](NC(=O)[C@@H](N)Cc1ccccc1)C(C)C)C(=O)N[C@@H](CC(C)C)C(N)=O (H-FVPWFSKFLGRIL-NH2) | 1.5 (≈ 2.41 µg/mL) | > 48 | 1.5 (≈ 2.41 µg/mL) | 3 (≈ 4.83 µg/mL) | 6 (≈ 9.65 µg/mL) | 6 (≈ 9.65 µg/mL) | 12 (≈ 19.3 µg/mL) | 6 (≈ 9.65 µg/mL) | 3 (≈ 4.83 µg/mL) | 6 | 1.5 (≈ 2.41 µg/mL) | 6 (≈ 9.65 µg/mL) | 92 | 6 (≈ 9.65 µg/mL) | 6 (≈ 9.65 µg/mL) | 4.5 | 1.5 (≈ 2.41 µg/mL) | 24 (≈ 38.6 µg/mL) | 10 | 24 (≈ 38.6 µg/mL) | MIC [21]: 6 µM (≈ 9.65 µg/mL); MIC [22]: 3 µM (≈ 4.83 µg/mL); hemolysis at 40 min, 12 µM [23]: 42% |
| CC[C@H](C)[C@H](NC(=O)[C@H](CCCNC(=N)N)NC(=O)[C@H]1CCCN1C(=O)[C@H](CC(C)C)NC(=O)[C@H](Cc1ccccc1)NC(=O)[C@H](CCCCN)NC(=O)[C@H](CO)NC(=O)[C@H](Cc1ccccc1)NC(=O)[C@H](Cc1c[nH]c2ccccc12)NC(=O)[C@@H]1CCCN1C(=O)[C@@H](NC(=O)[C@@H](N)Cc1ccccc1)C(C)C)C(=O)N[C@@H](CC(C)C)C(N)=O | 24 (≈ 39.6 µg/mL) | > 48 | 12 (≈ 19.8 µg/mL) | 12 (≈ 19.8 µg/mL) | 24 (≈ 39.6 µg/mL) | > 48 | 48 (≈ 79.2 µg/mL) | 48 (≈ 79.2 µg/mL) | 48 (≈ 79.2 µg/mL) | 1.5 | 3 (≈ 4.95 µg/mL) | 24 (≈ 39.6 µg/mL) | 2.5 | 24 (≈ 39.6 µg/mL) | 48 (≈ 79.2 µg/mL) | 0.4 | 24 (≈ 39.6 µg/mL) | > 48 | 0.6 | 24 (≈ 39.6 µg/mL) | MIC [21]: 12 µM (≈ 19.8 µg/mL); MIC [22]: 24 µM (≈ 39.6 µg/mL); hemolysis at 40 min, 12 µM [23]: 2% |
| CC[C@H](C)[C@H](NC(=O)[C@H](CCCNC(=N)N)NC(=O)CNC(=O)[C@H](CC(C)C)NC(=O)[C@H](Cc1ccccc1)NC(=O)[C@H](CCCCN)NC(=O)[C@H](CO)NC(=O)[C@H](Cc1ccccc1)NC(=O)[C@H](Cc1c[nH]c2ccccc12)NC(=O)[C@H](CCC(N)=O)NC(=O)[C@@H](NC(=O)[C@@H](N)Cc1ccccc1)C(C)C)C(=O)N[C@@H](CC(C)C)C(N)=O [TEMPORIN L] | 1.5 (≈ 2.46 µg/mL) | > 48 | 3 (≈ 4.92 µg/mL) | 6 (≈ 9.84 µg/mL) | 12 (≈ 19.7 µg/mL) | 6 (≈ 9.84 µg/mL) | 12 (≈ 19.7 µg/mL) | 6 (≈ 9.84 µg/mL) | 3 (≈ 4.92 µg/mL) | 13 | 1.5 (≈ 2.46 µg/mL) | 3 (≈ 4.92 µg/mL) | 94 | 6 (≈ 9.84 µg/mL) | 6 (≈ 9.84 µg/mL) | 3 | 3 (≈ 4.92 µg/mL) | 24 (≈ 39.4 µg/mL) | 48 | 12 (≈ 19.7 µg/mL) | MIC [21]: 6 µM (≈ 9.84 µg/mL); MIC [22]: 3 µM (≈ 4.92 µg/mL); hemolysis at 40 min, 12 µM [23]: 92% |
